# High-throughput results from PubChem.
# MEKK2wt PB1 HTS: raises or lowers MEK5 binding to wildtype human MEKK2 PB1 domain | bead flow cytometry, Alexa488-MEK5 binding to MEKK2 WT; actives lie on both sides | binding response (% of control), % at 10 µM | 1.1% of 290,000 active | Q9Y2U5; in the data active = binding response below about 67% or above about 130%
# VIM-2 inhibitor: blocks Pseudomonas aeruginosa VIM-2 metallo-beta-lactamase; 0.89% of 290,000 active; inhibition, % at 5.6 µM; AID 1527; purified VIM-2, nitrocefin hydrolysis, epi-absorbance fluorescence;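 active = inhibition above the mean of all tested compounds plus 3 SD, cutoff set per screening run, cut at about 7.5% in these data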;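 note: red hydrolysis product quenches plate fluorescence so inhibitors raise well fluorescence; 0% = enzyme with DMSO and 100% = DMSO without enzyme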
# MEKK2mut PB1 HTS: signal of MEK5 binding to mutant human MEKK2 PB1 domain; 0.35% of 290,000 active; AID 1530; bead flow cytometry, Alexa488-MEK5 binding to MEKK2 mutant; percent response, % at 10 µM; in the data active = percent response above about 24%, passing the limit was not always enough
# MEKK3 PB1 HTS: modulators (inhibitors or enhancers) of MEK5 binding to human MEKK3 PB1 domain; binding response (% of control), % at 10 µM; Q99759; bead-based flow cytometry, Alexa488-MEK5 binding to MEKK3; actives lie on both sides; 0 = blocked by unlabeled MEK5, 100 = vehicle; 1.4% of 290,000 active;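 active = binding response more than 3 SD above or below the average of its plate-row segment, actives on both sides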;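 note: Alexa488 bead fluorescence after subtracting the streptavidin-only scavenger bead signal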
# Target sequence (Q99759 whole entry, looked up, the tested form may be a part): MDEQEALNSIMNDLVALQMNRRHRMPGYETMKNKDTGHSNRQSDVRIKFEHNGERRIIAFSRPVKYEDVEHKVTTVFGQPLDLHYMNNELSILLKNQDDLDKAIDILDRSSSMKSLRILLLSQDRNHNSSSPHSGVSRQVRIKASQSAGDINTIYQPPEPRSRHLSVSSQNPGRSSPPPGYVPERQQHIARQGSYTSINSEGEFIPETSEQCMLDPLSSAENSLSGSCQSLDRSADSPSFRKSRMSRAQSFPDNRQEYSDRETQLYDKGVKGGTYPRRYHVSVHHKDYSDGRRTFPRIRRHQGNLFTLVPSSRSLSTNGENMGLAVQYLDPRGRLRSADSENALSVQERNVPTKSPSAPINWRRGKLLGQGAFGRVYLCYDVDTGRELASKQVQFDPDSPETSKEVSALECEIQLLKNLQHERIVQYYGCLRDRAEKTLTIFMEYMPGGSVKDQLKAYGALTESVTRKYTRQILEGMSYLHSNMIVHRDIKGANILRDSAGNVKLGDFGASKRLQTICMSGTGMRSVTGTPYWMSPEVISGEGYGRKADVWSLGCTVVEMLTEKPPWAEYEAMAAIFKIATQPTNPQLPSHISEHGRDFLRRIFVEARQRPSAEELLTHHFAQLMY
# IMP-1 inh: inhibitors of Pseudomonas aeruginosa IMP-1 metallo-beta-lactamase. AID 1556. inhibition, % at 5.6 µM. purified IMP-1, nitrocefin hydrolysis, epi-absorbance fluorescence. 0.45% of 290,000 active;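 active = inhibition above the mean plus 3 SD of all compounds in the same screening run, cut at about 4.5% in these data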;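 note: 0% = IMP-1 with DMSO and 100% = DMSO wells lacking enzyme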
#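 Material – recombinant IMP-1 enzyme, purified · Amount – IMP-1 0.2 nM before substrate addition · Medium – HEPES buffer pH 7.1 with ZnSO4 and Brij 35 · Timing – 25 °C, 15 min preincubation, 25 min reaction · Measured by – plate fluorescence quenching by hydrolysis product, ex 480/em 530 nm · Read-out – percent enzyme inhibition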
# An asterisk follows results filed as active; x = not tested or not shown; [ ] = another dose, or the depositor's remark. Most compounds without a hit are left out; they make up all but 3.4% or so of the library.
SMILES,MEKK2wt PB1 HTS,VIM-2 inhibitor,MEKK2mut PB1 HTS,MEKK3 PB1 HTS,IMP-1 inh
CCN(CC)C1CCN(Cc2cn[nH]c2-c2ccc(OC)c(F)c2)C1 (stereo not drawn),132,-1,26,104,-2
CCOc1ccc(C(=O)NN2CCOCC2)cc1,102,-1,-5,97,-2
COc1ccc(NC(=O)NNC(=O)c2ccc(-c3ccccc3)cc2)cc1,106,-1,8,103,4.9*
O=C(N/N=C/C=N/NC(=O)c1ccco1)c1ccco1,105,-2,4,102,-2
COC(=O)c1cc(NC(=O)c2cccc(Cl)c2)c(=O)oc1/C=C/Nc1cc(C)cc(C)c1,x,-1,558*,68*[inhibitor],-2
CCN1CCN(c2cc(C)c3cc(NC(=O)CCC(=O)Nc4ccc(OC)c(OC)c4)ccc3n2)CC1,110,-3,7,104,-1
CN(C)c1ccc(/C=N/N(CCC#N)C2=NS(=O)(=O)c3ccccc32)cc1,106,9.1*,4,106,-2
O=C(Nc1ccc(Nc2ccncc2)cc1)c1ccc(Nc2ccnc3ccc([N+](=O)[O-])cc23)cc1[N+](=O)[O-],28*[inhibitor],2,-49,13*[inhibitor],9.1*
CCN(CC)c1ncnc2c1sc1nc(N3CCOCC3)c3c(c12)CCC3,99,0,1,101,7.0*
S=c1[nH]nc(CCc2nc3ccccc3[nH]2)n1-c1cccc(Cl)c1,99,7.7*,-7,101,-2
COc1ccc(OC)c(NC(=O)c2cccc(C)c2[N+](=O)[O-])c1,96,-1,-4,101,-2
COc1cccc(NS(=O)(=O)c2ccc3c(c2)C2C=CCC2C(c2ccc(C(=O)O)cc2)N3)c1 (stereo not drawn),97,-5,-2,100,22*
O=C(NCC1CCCO1)C1CCCN(S(=O)(=O)c2cccc(C(F)(F)F)c2)C1 (stereo not drawn),104,1,-2,102,4.6*
CCCc1ncc(CN2CCCC(C(=O)Nc3ccc(-c4cccc(OC)c4)cc3)C2)cn1 (stereo not drawn),101,-2,2,96,-3
Cc1[nH]c2ccccc2c1/C=N/Nc1ccc([N+](=O)[O-])cc1,24*,-3,43,91,-2
CC1CCc2sc(C(=O)N(C)CC(=O)Nc3cccc(F)c3)cc2C1 (stereo not drawn),111,-2,8,105,-1
CC(C)N1C(=O)c2ccc(C(=O)O)cc2C1=O,102,0,4,104,-2
O=C1COc2ccc(C(=O)CSc3nnc(-c4cccs4)n3Cc3ccccc3)cc2N1,106,9.3*,5,107,-3
CCCCOc1ccc(-c2nc(SCC(N)=O)n[nH]2)cc1,94,0,-3,94,5.2*
Cc1ncsc1CCSc1nc2ccccc2c(=O)n1C,95,21*,-6,91,-3
CCN(CC)c1nc(-c2nn[nH]n2)nc(N(CC)CC)n1,102,0,-1,100,-3
O=C(c1ccccc1F)N1CCOCC1,99,-3,0,103,-2
COCc1cccc(NC(=O)CCc2ccccc2)c1,103,-1,5,102,-1
COc1ccc(/C=N/Nc2ccc([N+](=O)[O-])cc2)cc1Cn1cc([N+](=O)[O-])cn1,109,-1,3,105,4.6*
O=C(CSc1nc2ccccc2c(=O)n1-c1ccccc1)N1CCC1,95,-4,-5,101,0
SMILES,MEKK2wt PB1 HTS,VIM-2 inhibitor,MEKK2mut PB1 HTS,MEKK3 PB1 HTS,IMP-1 inh
Cc1nc2ccccn2c1-c1csc(Nc2cccc(O)c2)n1,101,11*,5,101,-3
CN(C)CCCN(C(=O)c1ccc(C(=O)c2ccccc2)cc1)c1nc2c(F)cccc2s1,143*,2,13,108,0
Nc1c(C(=O)O)sc2nc3c(cc12)CCCC3,97,-2,0,103,-3
Cn1c2ccccc2c2nnc(SCC(=O)NC3CC3)nc21,99,9.2*,-3,100,1
Cc1ccc2[nH]c(=O)c3cc(C(=O)NCCN4CCN(C)CC4)sc3c2c1,98,12*,2,97,0
Cc1ccc(-c2nc3sc4c(c3c(=O)n2N)CC(C)(C)OC4)cc1,96,-2,-1,99,-3
CCCc1nc2oc3c(NCCN(C)C)ncnc3c2c2c1CCCC2,115,6,1,100,0
Cc1cccc(C(=O)Nc2ccc(C)c(OC(=O)c3cccc(C)c3)c2)c1,-2.0*[inhibitor],-1,-26,2.0*[inhibitor],-1
COc1ccc(C(CC(=O)N2CCCC(C)C2)c2c(OC)cc(OC)c3c(-c4ccccc4)cc(=O)oc23)cc1 (stereo not drawn),81,x,4,107,x
COCCNc1nc(-c2cc(C)n(CCc3ccc(OC)cc3)c2C)cs1,-5.0*,-1,41,80,-2
O=C(O)C/C(=C\c1ccc2c(c1)OCO2)c1nc2ccccc2s1,106,8.0*,4,102,-2
Cc1cc(N/N=C/c2ccc(N(C)C)cc2)c2ccccc2n1,100,4,7,104,-3
COc1ccc(Cc2c(N)nc(N)nc2N)cc1,110,-5,9,100,-1
COC/C=C/C1=CC2=CC(=O)C(C)(OC(=O)c3cnc4ccccc4n3)C(=O)C2=CN1c1ccccc1 (stereo not drawn),94,x,4,95,x
N#CCCN(Cc1cccnc1)C(=S)NCc1ccco1,105,-1,-2,113,-1
Cn1nc(-c2ccc(Cl)cc2)c2cc(C(=O)N3CCN(C(=O)c4ccco4)CC3)sc21,109,0,3,111,1
COc1cc(C(=O)OCC(=O)Nc2c(F)c(F)c(F)c(F)c2F)cc(OC)c1OC,97,-3,-6,89,0
Cc1c(C)c2ccc(OCC(=O)NCCN3CCOCC3)c(C)c2oc1=O,97,11*,-8,96,0
Cc1ccc(C(=O)Nc2ccncc2)c(C)c1,104,-1,2,107,-4
CSc1ccc(S(=O)(=O)Nc2ccc3c4c(cccc24)CC3)cc1,93,4,-10,97,-1
Cc1cc(-c2cc(C(=O)O)c3ccccc3n2)c(C)s1,98,-3,-1,103,-2
COc1cccc(C(=O)Nc2nnc(CCS(=O)(=O)c3ccc(C)cc3)s2)c1,105,7.9*,5,102,0
